# Experimental data from paper PMC4254268 (Cellular signalling, 2014).
# Legend:
# [1] = test system: NRK-52E cells; test: Intracellular angiotensin peptide content by RIA; assay type: cell-based, rat
# How it was run: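 Cells were serum-free for 24 h, then given 100 uM MGA for 48 h; pellets were snap-frozen. Pellets were boiled 15 min in water, sonicated, acidified to 0.2% TFA and spun at 20,000g for 20 min at 4°C. Peptides were extracted on C18 (eluted in 80% methanol/0.2% TFA) and blanks subtracted. Ang I, Ang II and Ang-(1-7) were measured by separate RIAs; the Ang-(1-7) RIA also detects Ang-(2-7). Paired t-test versus control.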
# [2] = test system: NRK-52E cells; test: Cellular hypertrophy by 3H-leucine incorporation; assay type: cell-based, rat; details: 100 μM MGA 48 h
# How it was run: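 Confluent NRK-52E cells were serum-starved for 24 h, then kept 48 h in serum-free medium ± 100 μM MGA and test agents. Cells were pulsed with 0.5 μCi 3H-leucine for the last 24 h at 37°C, washed in PBS and fixed 15 min in ice-cold 10% TCA. After 5% TCA washes, protein was dissolved in 0.05 N NaOH/0.1% SDS at 37°C and counted by scintillation. Triplicate wells; % of control per well; 5 cell passages.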
# [3] = test system: NRK-52E cells; test: Cell area in immunofluorescent images; assay type: cell-based, rat; details: MGA 48 hours
# How it was run: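 NRK-52E cells were serum-starved for 24 h, then exposed to MGA for 48 h. Immunofluorescent images were taken. Fields were chosen at random and every cell in each field was measured. Cell area was expressed as % of control cell area.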
# [4] = test system: α-SMA in NRK-52E cells; test: α-SMA protein expression by Western blot; assay type: cell-based, rat; details: 100 μM MGA 48 h
# How it was run: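 After 24 h serum starvation, cells received 100 uM MGA ± test agents for 48 h. Triton lysates were run on 10% SDS-PAGE and transferred to PVDF. Blots were probed overnight at 4°C with mouse anti-α-SMA (1:5000), then anti-mouse HRP (1:3000) and chemiluminescence. Membranes were stripped and re-probed for EFα1 (1:3000) as loading control. Densitometry; 3-4 cell passages.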
# [5] = test system: TGF-β release from NRK-52E cells; test: TGF-β release into cell media by ELISA; assay type: cell-based, rat; details: MGA 48 h
# How it was run: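 Cells were seeded in 12-well plates, kept serum-free for 24 h, then treated with MGA ± test agents; serum-free cells served as controls. Media were collected on ice and TGF-β measured by ELISA (sensitivity 15 pg/ml). Release was expressed as ng/ml.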
# [6] = test system: ERK1/2 in NRK-52E cells; test: MGA-induced ERK1/2 phosphorylation by Western blot; assay type: cell-based, rat; details: MGA 48 hours, immunoblot densitometry, n=3
# How it was run: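 Cells were serum-starved for 24 h, then treated with 100 uM MGA for 48 h. Lysis was in Triton buffer, pH 7.4, with NaVO4, PMSF and leupeptin. 10-50 μg protein was run on 10% SDS-PAGE and transferred to PVDF. Blots were probed overnight at 4°C with anti-phospho-ERK1/2 (1:2000), then stripped and re-probed for total ERK1/2 (1:3000). Detection was HRP chemiluminescence, with densitometry. 3 cell passages.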
# [7] = Ang-; assay type: in vitro ADME, rat; details: n=3
# How it was run: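 NRK-52E cells grown to confluence are serum-starved 24 h, then kept 48 h in serum-free or 100 uM glycated albumin (MGA) medium. They are harvested, frozen at −80°C and homogenized in 10 mM HEPES, 125 mM NaCl, 10 μM ZnCl2, pH 7.4, then spun at 100,000g. 125I-Ang-(1-7) (0.5 nM) is incubated with 2 μg supernatant protein for 30 min at 37°C and stopped with ice-cold 1.0% phosphoric acid. Products are separated by isocratic reverse-phase HPLC with flow-through γ detection, identified against 125I standards, and reported as fmol/mg/min (Bradford protein).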
# [8] = test system: α-SMA in NRK-52E cells; test: α-SMA immunofluorescent staining; assay type: cell-based, rat; details: 100 μM MGA 72 h, Ang-(1-7) 100 nM + DAL 10 μM
# How it was run: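 NRK-52E cells were grown 2 days on chamber slides in 5% FBS medium, then serum-free for 24 h. They were treated 72 h with 100 μM MGA ± test agents and fixed in 2% paraformaldehyde for 15 min. After 0.2% Triton permeabilisation and 3% BSA block, cells were stained overnight at 4°C with mouse anti-α-SMA (1:200), then Alexa Fluor 568 anti-mouse (1:400); nuclei with DAPI. Representative of 3 passages.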
# [9] = test system: ERK1/2 in NRK-52E cells; test: TGF-β-induced ERK1/2 phosphorylation by Western blot; assay type: cell-based, rat; details: TGF-β 5 ng/ml, 15 min incubation, n=3
# How it was run: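 Rat kidney proximal epithelial NRK-52E cells in DMEM/F12 with 5% FBS are serum-starved 24 h, then exposed to TGF-β (5 ng/ml) for 15 min. Lysis is in Triton buffer (100 mM NaCl, 50 mM NaF, 5 mM EDTA, 1% Triton X-100, 50 mM Tris-HCl pH 7.4, plus NaVO4, PMSF, leupeptin), followed by sonication and a 10,000 g spin. 10-50 μg protein is run on 10% SDS-PAGE and blotted to PVDF. Phospho-ERK1/2 is detected by HRP chemiluminescence, then the membrane is stripped and reprobed for total ERK1/2. Bands are quantified by densitometry.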
compound,measurement,setting,value
MGA: AGE product: BSA incubated with 500 μM methylglyoxal for 24 hours,Intracellular Ang-(1-7) peptide content,"[1]; 100 uM MGA 48 h, RIA, mean ± SEM, n=3, control cells 396 ± 59",219 ± 54 fmol/mg protein
same,Intracellular Ang I peptide levels vs control,"[1]; 100 uM MGA 48 h, RIA, n=3",not different
same,Intracellular Ang II peptide levels vs control,"[1]; 100 uM MGA 48 h, RIA, n=3",not different
same,Reduction of intracellular levels of Ang-(1-7),[1]; MGA exposure 48 hours,approximately 50%
same,"Fold increase of 3H-leucine incorporation, MGA alone",[2],approximately 2 fold
same,"Fold increase of cell area, MGA alone",[3],approximately 4 fold
same,"Cell area, MGA alone",[3]; mean ± SEM n=3,467 ± 70 % of control
same,"Fold induction of α-SMA protein expression, MGA alone",[4]; vs control cells,3 fold
same,"TGF-β release, MGA alone","[5]; ELISA of media, control 0.4 ± 0.1, n=6",1.16 ± 0.1 ng/mL
same,"Fold increase of TGF-β release, MGA alone",[5]; vs control,approximately 3 fold
same,"Fold increase in density of phosphorylated ERK 1, MGA alone",[6],2.5 fold
same,"Fold increase in density of phosphorylated ERK 2, MGA alone",[6],4 fold
"CC[C@H](C)[C@H](NC(=O)[C@H](Cc1ccc(O)cc1)NC(=O)[C@@H](NC(=O)[C@H](CCCNC(=N)N)NC(=O)[C@@H](N)CC(=O)O)C(C)C)C(=O)N[C@@H](Cc1c[nH]cn1)C(=O)N1CCC[C@H]1C(=O)O [Ang-(1-7), Angiotensin-(1-7)]","Metabolism of Ang-(1-7) to Ang-(1-4), MGA cells (abstract)",[7]; supernatant of MGA-treated NRK-52E cells,175 ± 9 fmol/min/mg protein
same,"Metabolism of Ang-(1-7) to Ang-(1-4), control cells (abstract)",[7]; supernatant of control NRK-52E cells,115 ± 11 fmol/min/mg protein
"D-Ala^7-Ang-(1-7) [DAL, reference compound]",Effect of DAL on the inhibition of MGA-induced α-SMA expression by Ang-(1-7),[4]; Ang-(1-7) 100 nM + DAL 10 μM,blocked
same,Effect of DAL on the inhibition of MGA-induced MT by Ang-(1-7) (α-SMA staining),[8],appeared to be reversed
TGF-β,"ERK1/2 phosphorylation, TGF-β alone",[9],stimulated
